Compound activity (PubChem)
MrgX1 agonist = agonists of human MrgX1 receptor, primary screen, HEK293 cells, Fluo-4 calcium flux; Mas-related G-protein coupled receptor member X1 (Homo sapiens), Q96LB2; B-score at 10 µM; 310,000 compounds, 0.44% hits; Fluo-4 calcium fluorescence, agonist mode; hits give high values;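 active means calcium response B-score plate-corrected fluorescence ratio at least 3 library SD, with starting fluorescence B-score inside 5 SD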
Target sequence (Q96LB2 whole entry, looked up): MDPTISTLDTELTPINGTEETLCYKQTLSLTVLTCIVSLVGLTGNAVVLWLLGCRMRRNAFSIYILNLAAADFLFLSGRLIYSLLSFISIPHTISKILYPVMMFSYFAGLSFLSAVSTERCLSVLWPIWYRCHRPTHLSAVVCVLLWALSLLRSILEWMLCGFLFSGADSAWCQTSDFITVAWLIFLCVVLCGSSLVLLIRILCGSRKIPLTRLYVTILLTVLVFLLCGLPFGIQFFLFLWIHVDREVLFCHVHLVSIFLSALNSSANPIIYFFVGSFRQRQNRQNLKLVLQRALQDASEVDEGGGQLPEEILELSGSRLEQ
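System – MrgX1-expressing HEK293 cells · Incubation – cells plated overnight, dye loaded 0.5 h 37 °C, 0.5 h room temperature · Technique – kinetic Fluo-4 NW fluorescence of intracellular calcium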
MrgX1 allo act = positive allosteric modulators of MrgX1, primary screen, HEK293 cells, Fluo-4 calcium flux; B-score at 10 µM; 310,000 compounds, 0.63% hits; FDSS; hits give high values;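 active means plate-corrected calcium response at least 3 library SD above typical, normal starting fluorescence, not activating the receptor alone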;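 further: compound read alongside a low EC10 to EC30 dose of BAM8-22 agonist; peak minus trough fluorescence over baseline measured at the second addition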
RGS4 pot = RGS4 potentiators or activators, primary screen, cell-based, HEK293 M3R inducible RGS4, calcium flux; carbachol calcium flux Fluo4; hits give low values; B-score at 10 µM; 310,000 compounds, 0.92% hits;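 active means B-score of the integrated calcium signal more than 4 SD below the library mean, with starting fluorescence not abnormally high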;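 further: negative B-score means reduced calcium response which marks RGS4 activation or potentiation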
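Assay system: HEK293 FlpIn-TREx cells, stable M3R, doxycycline-inducible RGS4 / Probe or stimulus: carbachol, ECmax concentration / Times: overnight RGS4 induction, 30 min dye load 37 °C, 20 min compound RT / Signal: kinetic calcium fluorescence imaging with Fluo4-AM dye, 2 µM / Measure: Agonist-evoked peak-minus-minimum fluorescence over baseline, integrated ratio, B score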
MrgX1 antagonist = antagonists of human MrgX1 receptor, primary screen, HEK293 cells, Fluo-4 calcium flux. BAM8-22 antagonism; hits give low values. AID 588676, 2011. Mas-related G-protein coupled receptor member X1 (Homo sapiens), Q96LB2. B-score at 10 µM. 310,000 compounds, 1.3% hits;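 active means calcium-response B-score plate-corrected more than 3 library SD below zero, starting fluorescence within 5 deviations, no agonist response on first addition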;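 further: peak minus trough fluorescence over baseline after final BAM8-22 challenge near maximal dose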
RGS4 block = RGS4 inhibitors, primary screen, cell-based, HEK293 M3R inducible RGS4, calcium flux; 310,000 compounds, 0.45% hits; Regulator of G-protein signaling 4 (Homo sapiens), P49798; Fluo-4 calcium flux; hits give high values; triggered by carbachol at its EC20; B-score at 10 µM;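 active means B-score, a plate-corrected calcium signal, over three deviations above library mean, with baseline fluorescence within five deviations of library mean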;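 further: RGS4 expression induced by doxycycline in cells with stable M3 receptor; B-score is computed from the integrated fluorescence ratio over baseline after carbachol; higher B-score means a larger calcium signal and so more RGS4 inhibition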
Target sequence (P49798 whole entry, looked up): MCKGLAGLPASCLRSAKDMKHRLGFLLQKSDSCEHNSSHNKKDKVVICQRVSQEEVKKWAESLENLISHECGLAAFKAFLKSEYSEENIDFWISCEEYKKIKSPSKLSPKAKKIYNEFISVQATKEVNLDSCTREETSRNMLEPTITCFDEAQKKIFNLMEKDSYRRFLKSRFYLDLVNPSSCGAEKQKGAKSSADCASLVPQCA
RGS4 act valid = reduced carbachol calcium response, RGS4-induced M3R cells, confirmation, RGS4 activator project, cell-based, HEK293 M3R/RGS4 inducible, calcium flux, duplicate; 1,100 compounds, 89% hits; inhibition, % at 10 µM; shares compounds with RGS4 pot; carbachol calcium flux Fluo4;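 active means inhibition above 3 SD of the buffer control wells, cut at about 41% in these data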;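 further: signal is the integrated peak-minus-minimum Fluo4 fluorescence over baseline ratio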
RGS4 act ctr = RGS4 activator counter-screen hit in non-induced cells | 1,100 compounds, 82% hits | inhibition, % at 10 µM | AID 602283 | HEK293 M3R non-induced RGS4, Fluo4 calcium flux; after carbachol challenge at its EC90 | shares compounds with RGS4 pot;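 active means inhibition exceeding 3 SD of buffer-only control wells, cut at about 26% in these data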;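 further: percent drop in integrated peak-minus-baseline over baseline Fluo4 ratio after carbachol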
* = called active by the depositor; i = inactive; . = no result given. Rows were chosen to be rich in hits. Some 3.5% of all compounds tested hit in one or more screens of this group.

SMILES | MrgX1 agonist | MrgX1 allo act | RGS4 pot | MrgX1 antagonist | RGS4 block | RGS4 act valid | RGS4 act ctr
Cc1onc(-c2ccccc2)c1C(=O)Nc1ccc(Br)cc1Cl | i | i | i | i | i | . | .
Cc1cccc(NS(=O)(=O)c2cc(C(=O)N3CCc4ccccc4C3)ccc2Cl)c1C | i | i | -8.1* | i | i | 82* | 30*
CCCN1CCN(c2ncnc3scc(C4COc5ccccc5O4)c23)CC1 (configuration not stated) | i | i | -12* | i | i | 92* | 62*
Cc1cc(C)nc(OC(=O)c2c(Cl)cc(Cl)cc2Cl)n1 | i | i | i | i | i | . | .
COC(=O)C(C(=O)OC)C(c1ccccc1)C(C(=O)c1ccccc1)[N+](=O)[O-] (configuration not stated) | i | i | i | i | i | . | .
Cc1cccc(OCCC(=O)NCC(=O)Nc2cccc(C)c2C)c1 | i | i | i | i | i | . | .
O=C1CC(c2ccccc2)Sc2nc3ccccc3n21 (configuration not stated) | i | i | i | i | i | . | .
COc1cc(OC)cc(C(=O)NNC(=S)Nc2ccc(S(N)(=O)=O)cc2)c1 | i | i | i | i | i | . | .
OCCCCNCc1ccc(OCc2ccccc2)cc1 | i | i | -7.8* | i | i | 60* | 84*
CC(=O)N1c2ccccc2C(C)CC12CCCCC2 (configuration not stated) | i | i | -7.8* | i | i | 86* | 37*
CCCC(O)(c1ccc(CC)cc1)C(CN1CCOCC1)c1ccccc1 (configuration not stated) | i | i | i | i | i | . | .
Cc1ccc(NS(=O)(=O)c2cc(Br)cnc2N)cc1C | i | i | -8* | i | i | 94* | 94*
CC1=C(C(=O)OC(C)(C)C)C(c2ccc3ccccc3c2)NC(=O)N1C (configuration not stated) | i | i | -8* | i | i | 94* | 81*
CCC(C)NCCOc1ccc(C(C)(C)c2ccccc2)cc1 (configuration not stated) | i | i | -7.8* | i | i | 79* | 34*
CCC(C(=O)OCC(=O)Nc1cc(Cl)cc(Cl)c1)c1ccccc1 (configuration not stated) | i | i | -8.4* | i | i | 74* | 26*
CCNC(=S)N1CCN(c2nc(-c3cccc(OC)c3)cs2)CC1 | i | i | i | i | i | . | .
CCN(CC)CCCN(C(=O)c1cccs1)c1nc(-c2ccc(OC)cc2)cs1 | i | i | -11* | i | i | 90* | 31*
O=c1[nH]c2ccccc2cc1CN(Cc1cccnc1)S(=O)(=O)c1ccc(Cl)cc1 | i | 7.3* | -7.8* | i | i | 73* | 30*
CCC1=C(c2ccc(C)cc2)S(=O)(=O)N=C1N1CCC(C(=O)NCCCN2CCCCC2C)CC1 (configuration not stated) | i | i | i | i | i | . | .
CNCC/C=C1/c2ccccc2CSc2ccccc21 | i | i | -8.6* | i | i | 92* | 86*
Cn1c(=O)[nH]c2nnc(-c3ccc(Cl)c(Cl)c3)nc2c1=O | i | i | -8.9* | i | i | 0 | 0
O=C(O)c1cccc(NC(=S)NC(=O)c2ccc(-c3ccc(Cl)cc3)o2)c1 | i | i | i | i | i | . | .
O=c1[nH]cccc1-c1nc2ccccc2n1Cc1cccc(F)c1 | i | i | i | i | i | . | .
S=C(NCCSCc1ccc(Cl)c(Cl)c1)Nc1ccccc1 | i | i | -8.3* | i | i | 90* | 71*
Cc1ccccc1Cn1c(C(=O)OC(C)C)cc2c1ccn2C | i | i | -8* | i | i | 90* | 50*
SMILES | MrgX1 agonist | MrgX1 allo act | RGS4 pot | MrgX1 antagonist | RGS4 block | RGS4 act valid | RGS4 act ctr
COc1ccc(-c2nc3cnccn3c2NCc2ccccc2)cc1SC1CCCCC1 | i | i | -11* | i | i | 92* | 86*
COc1ccccc1OCC(=O)NCCS(=O)(=O)N1CCN(c2ccc(F)cc2)CC1 | i | i | i | i | i | . | .
O=C(Nc1cccc(-c2nc3ccccc3s2)c1)c1cc(=O)c2ccccc2o1 | i | i | i | i | i | . | .
CC(=O)c1c(C)[nH]c(C(=O)Nc2nc(-c3ccc(Cl)cc3)cs2)c1C | i | i | -8.2* | i | i | 94* | 92*
CN(C)C(CNc1ncnc2ccccc12)c1c(F)cccc1Cl (configuration not stated) | i | i | i | i | i | . | .
c1ccc2nc3c(nc2c1)OCC1CCCCN31 (configuration not stated) | i | i | -7.6* | i | i | 72* | 84*
CC(=O)c1cccc(OCC(=O)N2CCN(c3ccc(C(F)(F)F)cn3)CC2)c1 | i | i | -12* | i | i | 0 | 0
CN(c1ccccc1)S(=O)(=O)c1cccc(C(=O)NCCc2c[nH]c3ccccc23)c1 | i | i | -9.2* | i | i | 74* | 48*
Cc1ccccc1OCc1n(CC(=O)OC2CC(C)CCC2C(C)C)c2ccccc2[n+]1C (configuration not stated) | i | i | -13* | -7.2* | i | 92* | 91*
CCC(C)NC(=O)c1ccc2c(c1)S(=O)(=O)c1ccccc1C2=O (configuration not stated) | i | i | i | i | i | . | .
Cc1ccc(C)c(NC(=O)C2=CCN(S(=O)(=O)c3ccc(F)cc3)CC2)c1 | i | i | i | i | i | . | .
Cn1ncc([N+](=O)[O-])c1C(=O)N1CCCCCC1 | . | . | i | . | i | . | .
CCN(CC)CCC(O)(c1ccccc1)C1CCCCC1 (configuration not stated) | i | i | -9.3* | i | i | 92* | 92*
O=C(Nc1ccc2oc(-c3cccc4ccccc34)nc2c1)c1ncn[nH]1 | i | i | i | i | i | . | .
COc1ccc(NC(=O)CN2C(=O)COc3ccc(S(=O)(=O)N4CCOCC4)cc32)cc1Cl | i | i | i | i | i | . | .
CC(C(=O)Nc1ccccn1)(c1ccccc1)c1ccccc1 | i | i | i | i | i | . | .
CC(C)Cn1c(-c2csc3c2CCCC3)n[nH]c1=S | i | i | -8* | i | i | 94* | 67*
